From PubChem
The entries come from a sample that favours hits as a whole.
GSK3beta inhib: human GSK3beta kinase inhibitors, primary screen, biochemical, cell-free homogeneous, HTS; Glycogen synthase kinase-3 beta (Homo sapiens), P49841; GST-GSK3beta kinase, ADP-Glo luminescence, 60 min; hits give low values; activity score (negative = inhibition), % at 10 µM; hit rate 0.038% among 300,000;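 active means more than half of replicate wells score below -50%, meaning over 50% inhibition versus plate controls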;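 further: 0% = median DMSO wells and -100% = median GW8510 positive control wells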
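Test system: GST-fused GSK3beta enzyme, cell-free | Quantity: 1.6 ng GST-GSK3beta enzyme per well | Reagent: 25 µM ATP with peptide substrate | Schedule: 60 min enzyme reaction, room temperature | Signal: Luminescent ADP-Glo measurement of ADP formed | Read-out basis: Score relative to plate controls | Control set: DMSO and 20 µM GW8510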
GSK3A inh: blockers of GSK3A enzyme activity – biochemical, luminescence, cell-free homogeneous, HTS, primary screen; Glycogen synthase kinase-3 alpha (Homo sapiens), P49840; GSK-3 alpha kinase, ADP-Glo luminescence, 60 min; inhibition, % at 10 µM; hit rate 0.1% among 320,000;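 active means more than half of replicates show inhibition above 20%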;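 further: GST-tagged GSK-3 alpha with peptide substrate and 25 µM ATP; 0% = DMSO neutral wells and 100% = GW8510 positive control wells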
Target sequence (P49840 whole entry, looked up): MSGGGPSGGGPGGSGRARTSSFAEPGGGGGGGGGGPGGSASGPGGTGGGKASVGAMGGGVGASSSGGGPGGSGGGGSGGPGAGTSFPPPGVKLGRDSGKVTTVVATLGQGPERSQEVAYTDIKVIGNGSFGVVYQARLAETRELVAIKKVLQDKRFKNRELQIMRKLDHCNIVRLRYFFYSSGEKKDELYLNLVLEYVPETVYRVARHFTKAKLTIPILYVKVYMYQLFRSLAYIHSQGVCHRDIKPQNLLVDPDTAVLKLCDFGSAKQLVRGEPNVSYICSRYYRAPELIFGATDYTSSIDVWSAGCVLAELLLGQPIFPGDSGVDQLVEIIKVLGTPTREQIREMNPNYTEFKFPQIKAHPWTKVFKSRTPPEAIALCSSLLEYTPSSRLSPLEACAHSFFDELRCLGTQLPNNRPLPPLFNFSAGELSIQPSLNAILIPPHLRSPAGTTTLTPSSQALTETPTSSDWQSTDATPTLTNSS
STK33 kinase inh: inhibitors of purified STK33 kinase, primary screen, biochemical, ADP-Glo luminescence, homogeneous, cell-free; Serine/threonine-protein kinase 33 (Homo sapiens), Q9BYT3; MBP phosphorylation; inhibition, % at 10 µM; hit rate 0.073% among 320,000; AID 2661, 2010;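 active means inhibition at or above 25%, using the most active replicate where run in duplicate; inactive means inhibition below 25%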
DYRK1A inh: rat Dyrk1A kinase inhibitors, primary screen, biochemical, single point, plate reader. ADP-Glo luminescence, NFATc1 peptide. AID 504441, 2011. Dual specificity tyrosine-phosphorylation-regulated kinase 1A (Rattus norvegicus), Q63470. hit rate 0.43% among 310,000. inhibition, % at 12.5 µM; in the data active means inhibition above about 50%;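 further: plate controls were vehicle with enzyme for no effect and no enzyme for full effect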
CDK5 inh: inhibitors of human CDK5/p35 kinase, primary screen, biochemical, single concentration; Recombinant CDK5/p35, ADP-Glo luminescence, 60 min; inhibition, % at 10 µM; hit rate 0.01% among 330,000; AID 488839, 2010;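 active means highest replicate inhibition of at least 50% and at least 75% of replicates reaching 50%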;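 further: plate controls were DMSO neutral control for no effect and GW8510 at 10 µM for full effect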
Dyrk1A artifact: ADP-Glo luciferase interference without Dyrk1A, dose response, artefact control for Dyrk1A inhibitor project, biochemical, luminescence, cherry-pick, set 02; shares compounds with DYRK1A inh; ADP-Glo luciferase artifact assay, no Dyrk1A; AC50, µM (doses to about 12 µM), inactives show at the highest dose activity change, negative = inhibition; 1,300 tested, under 10 active; AID 588348, 2011;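 active means fitted half-maximal dose AC50 no more than ten times the top valid tested dose, with luminescence dropping as dose rises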
* = called active by the depositor; x = no result given; ! = not active in a repeat.

SMILES	GSK3beta inhib	GSK3A inh	STK33 kinase inh	DYRK1A inh	CDK5 inh	Dyrk1A artifact
CN1CCC2(CC1)c1ccccc1-c1ccccc12	x	x	x	14	-1	x
O=C(Nc1ccccc1)N1Cc2ccccc2-n2nncc2C1	x	x	x	x	2	x
O=S(=O)(O)C(=Cc1ccccc1)c1ccccc1 (tested in a mixture with another compound)	x	x	x	-2	2	x
CN1/C(=C\C=C\C2=[N+](C)c3ccc4ccccc4c3C2(C)C)C(C)(C)c2ccccc21	x	71*	26*	x	x	x
COC(=O)C1=C(C(=O)OC)SC2(S1)C(C(=O)OC)=C(C(=O)OC)Sc1c2ssc1=O	x	x	x	x	-3	x
NC(=O)c1cn(C2OC(CO)C(O)C2O)c2ncnc(N)c12 (stereo unspecified)	0	72*	13	88*!	42	7%
Cc1nc2c(=O)n(C)c(=O)nc-2n(C)n1	-23	7	-2	76*	3	9%
O=C(O)CC1OCC=C2CN3CCC45C6=CC(=O)C(=O)C([N+](=O)[O-])=C6NC4C1C2CC35 (stereo unspecified)	-1	7	4	56*	1	10%
C=CCC1(Cc2ccsc2)C(=O)NC(=O)NC1=O	x	x	x	x	-1	x
CCN(CC)CCN=Cc1c(O)n(C2CCCCCC2)c(=O)[nH]c1=O	-4	13	1	0	2	x
N#Cc1cn(C2OC(CO)C(O)C2O)c2ncnc(N)c12 (stereo unspecified)	x	x	x	2	1	x
O=C(O)CC1OCC=C2CN3CCC45c6ccccc6NC4C1C2CC35 (stereo unspecified)	-1	5	0	3	-1	x
CC(=NCCCn1ccnc1)c1c(O)n(C2CCCCC2)c(=O)[nH]c1=O	1	67*	-1	0	0	x
CCn1nc(-c2ccccc2)nc2c(=O)n(C)c(=O)nc1-2	-32	20	3	68*	1	x
COc1cc2c(cc1O)CC1c3c(cc(O)c(OC)c3-2)CCN1C (stereo unspecified)	-1	14	7	70*	2	11%
CC(=NCCCn1ccnc1)c1c(O)n(-c2ccccc2)c(=O)[nH]c1=O	-11	23	0	x	1	x
CCC1CN1P(=O)(c1ccccc1)N1CC1CC (stereo unspecified)	x	x	x	-2	0	x
NC(=O)c1c(Br)n(C2OC(CO)C(O)C2O)c2ncnc(N)c12 (stereo unspecified)	x	x	x	65*	7	7%
O=c1[nH]c(=O)n(C2CCCCC2)c(O)c1C=NCCCn1ccnc1	2	67*	-1	7	3	x
N#Cc1c(Br)n(C2OC(CO)C(O)C2O)c2ncnc(N)c12 (stereo unspecified)	x	x	x	75*	14	7%
